# Substitutions are numbered along the chain they refer to.
# Legend:
# Settings in all cases: stereoisomer not certain
# OR2W1 (Homo sapiens) = molecular target: T1, OR2W1 (Homo sapiens) (UniProt Q9Y3N9)
# T1 sequence (whole entry): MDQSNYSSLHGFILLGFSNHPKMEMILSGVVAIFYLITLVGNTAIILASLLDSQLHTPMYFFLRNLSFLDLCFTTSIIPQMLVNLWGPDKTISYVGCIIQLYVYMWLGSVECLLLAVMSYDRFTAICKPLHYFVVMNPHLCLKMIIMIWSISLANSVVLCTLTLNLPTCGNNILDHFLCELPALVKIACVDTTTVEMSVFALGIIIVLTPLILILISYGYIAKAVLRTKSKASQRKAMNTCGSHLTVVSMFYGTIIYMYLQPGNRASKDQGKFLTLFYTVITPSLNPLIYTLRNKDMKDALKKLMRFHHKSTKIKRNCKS
# Outline: (§1)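 Each receptor–molecule pair is labelled responsive or non-responsive (inactive) according to whether the original authors judged the measured signal statistically different from baseline. The data were taken from the main text and supplementary material of published papers and checked for typos and inconsistencies. Assay methods differed by source, with transient luciferase assays in mammalian cell lines being common.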
# OR2W1 [1] = test system: T2, OR2W1
# T2 sequence (whole entry): T1 sequence (whole entry) with D296N
# Outline: as §1
# OR2W1 [2] = test system: T3, OR2W1; remark: listed apart in the source
# T3 sequence (whole entry): T1 sequence (whole entry) with M81V
# Outline: as §1
# OR2W3 (Homo sapiens) = molecular target: T4, OR2W3 (Homo sapiens) (UniProt Q7Z3T1)
# T4 sequence (whole entry): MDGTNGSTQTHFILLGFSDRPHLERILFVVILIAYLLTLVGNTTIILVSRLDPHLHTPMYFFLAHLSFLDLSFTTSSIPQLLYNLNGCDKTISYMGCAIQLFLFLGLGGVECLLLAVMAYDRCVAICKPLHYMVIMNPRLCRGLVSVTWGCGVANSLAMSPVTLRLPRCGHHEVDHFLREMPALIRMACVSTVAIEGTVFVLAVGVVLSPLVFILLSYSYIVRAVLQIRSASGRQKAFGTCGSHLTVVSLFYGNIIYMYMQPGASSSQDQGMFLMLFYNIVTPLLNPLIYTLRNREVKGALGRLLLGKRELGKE
# Outline: as §1
# OR2T7 = test system: OR2T7
# OR2T7, sequence (as listed by the source): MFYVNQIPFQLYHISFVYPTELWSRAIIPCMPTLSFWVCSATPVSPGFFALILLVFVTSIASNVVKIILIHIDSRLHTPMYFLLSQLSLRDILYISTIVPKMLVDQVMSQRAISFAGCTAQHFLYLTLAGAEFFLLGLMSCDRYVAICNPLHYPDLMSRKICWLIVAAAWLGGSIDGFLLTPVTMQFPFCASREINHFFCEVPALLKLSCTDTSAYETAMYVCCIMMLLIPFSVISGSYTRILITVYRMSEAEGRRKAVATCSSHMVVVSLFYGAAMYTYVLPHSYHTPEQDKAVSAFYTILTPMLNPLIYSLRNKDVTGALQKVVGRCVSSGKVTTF
# Outline: as §1
# OR2T8 (Homo sapiens) = OR2T8 (Homo sapiens) (UniProt A6NH00)
# OR2T8 (Homo sapiens), sequence (A6NH00 whole entry): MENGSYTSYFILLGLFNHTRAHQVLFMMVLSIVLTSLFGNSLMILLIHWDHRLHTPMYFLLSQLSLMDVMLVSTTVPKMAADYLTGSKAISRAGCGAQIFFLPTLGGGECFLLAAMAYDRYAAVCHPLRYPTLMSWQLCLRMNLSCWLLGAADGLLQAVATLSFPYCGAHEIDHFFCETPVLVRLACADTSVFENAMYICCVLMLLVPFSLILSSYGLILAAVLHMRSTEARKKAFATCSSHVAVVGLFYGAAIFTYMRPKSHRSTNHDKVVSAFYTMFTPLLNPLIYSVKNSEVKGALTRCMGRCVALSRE
# Outline: as §1
# OR2V1 (Homo sapiens) = OR2V1 (Homo sapiens) (UniProt Q8NHB1)
# OR2V1 (Homo sapiens), sequence (Q8NHB1 whole entry): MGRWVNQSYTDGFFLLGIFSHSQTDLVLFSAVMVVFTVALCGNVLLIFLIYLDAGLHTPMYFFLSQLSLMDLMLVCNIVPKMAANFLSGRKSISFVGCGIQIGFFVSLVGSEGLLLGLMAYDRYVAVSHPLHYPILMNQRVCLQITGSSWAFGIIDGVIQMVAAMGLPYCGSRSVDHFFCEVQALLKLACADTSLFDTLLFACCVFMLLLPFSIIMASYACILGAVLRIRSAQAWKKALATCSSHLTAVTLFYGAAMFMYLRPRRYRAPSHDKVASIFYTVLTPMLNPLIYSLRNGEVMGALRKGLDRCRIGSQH
# Outline: as §1
# OR2V2 (Homo sapiens) = OR2V2 (Homo sapiens) (UniProt Q96R30)
# OR2V2 (Homo sapiens), sequence (Q96R30 whole entry): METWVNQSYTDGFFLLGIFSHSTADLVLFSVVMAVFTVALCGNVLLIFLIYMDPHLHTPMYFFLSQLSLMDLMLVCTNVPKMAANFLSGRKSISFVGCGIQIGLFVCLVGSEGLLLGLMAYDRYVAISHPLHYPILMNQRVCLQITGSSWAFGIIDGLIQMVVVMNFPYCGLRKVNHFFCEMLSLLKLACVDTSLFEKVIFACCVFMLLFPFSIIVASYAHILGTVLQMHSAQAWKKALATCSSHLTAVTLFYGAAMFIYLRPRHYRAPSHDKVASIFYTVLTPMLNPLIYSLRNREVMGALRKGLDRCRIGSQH
# Outline: as §1
# OR2W1 G96V = test system: OR2W1 G96V
# OR2W1 G96V, sequence (as listed by the source, stated change not applied): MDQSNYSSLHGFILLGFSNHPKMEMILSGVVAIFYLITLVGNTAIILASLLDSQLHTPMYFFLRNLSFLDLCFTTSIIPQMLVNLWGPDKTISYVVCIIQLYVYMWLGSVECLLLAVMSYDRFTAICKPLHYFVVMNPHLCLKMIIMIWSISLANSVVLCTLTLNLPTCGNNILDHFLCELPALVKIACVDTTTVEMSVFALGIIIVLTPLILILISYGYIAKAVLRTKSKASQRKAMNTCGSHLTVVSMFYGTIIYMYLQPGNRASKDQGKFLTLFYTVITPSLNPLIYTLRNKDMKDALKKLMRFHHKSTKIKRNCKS
# Outline: as §1
# OR2W5P (Homo sapiens) = OR2W5P (Homo sapiens) (UniProt A6NFC9)
# OR2W5P (Homo sapiens), sequence (A6NFC9 whole entry): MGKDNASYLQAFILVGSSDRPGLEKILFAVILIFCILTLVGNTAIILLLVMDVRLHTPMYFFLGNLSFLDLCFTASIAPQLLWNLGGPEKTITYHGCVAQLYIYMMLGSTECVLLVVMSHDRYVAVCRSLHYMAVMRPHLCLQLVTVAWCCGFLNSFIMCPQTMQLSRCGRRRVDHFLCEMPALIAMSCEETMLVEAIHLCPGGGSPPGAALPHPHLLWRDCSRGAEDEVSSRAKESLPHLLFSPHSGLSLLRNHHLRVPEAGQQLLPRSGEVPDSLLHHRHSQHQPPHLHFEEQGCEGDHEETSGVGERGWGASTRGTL
# Outline: as §1
# 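Further: active if original authors judged signal statistically different from baseline.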
structure (smiles),measurement,setting,value
SCc1ccccc1,odorant receptor agonist call,OR2W1 (Homo sapiens),active
same,odorant receptor agonist call,OR2W1 [1],active
same,odorant receptor agonist call,OR2W1 [2],active
O=Cc1ccc2c(c1)OCO2,odorant receptor agonist call,OR2W1 (Homo sapiens),active
same,odorant receptor agonist call,OR2W1 [1],active
same,odorant receptor agonist call,OR2W1 [2],active
C=CCc1ccccc1,odorant receptor agonist call,OR2W1 (Homo sapiens),inactive
Cc1cccc(C)c1,odorant receptor agonist call,OR2W3 (Homo sapiens),inactive
CCC1CCC(=O)O1 (stereo not drawn),odorant receptor agonist call,OR2W1 (Homo sapiens),inactive
SCc1ccco1,odorant receptor agonist call,OR2W1 (Homo sapiens),active
same,odorant receptor agonist call,OR2W1 [1],active
same,odorant receptor agonist call,OR2W1 [2],active
C=CCSSCC=C,odorant receptor agonist call,OR2W1 (Homo sapiens),inactive
same,odorant receptor agonist call,OR2W1 [1],active
same,odorant receptor agonist call,OR2W1 [2],active
NCC(=O)c1ccccc1,odorant receptor agonist call,OR2W1 (Homo sapiens),inactive
Cc1ccc(O)c(C)c1,odorant receptor agonist call,OR2W1 (Homo sapiens),inactive
O=Cc1ccco1,odorant receptor agonist call,OR2W1 (Homo sapiens),inactive
Cc1ccccc1O,odorant receptor agonist call,OR2W1 (Homo sapiens),inactive
O=c1cc(O)c2ccccc2o1,odorant receptor agonist call,OR2W1 (Homo sapiens),inactive
CSSC,odorant receptor agonist call,OR2W1 (Homo sapiens),inactive
CCOC(=O)Cc1ccccc1,odorant receptor agonist call,OR2W1 (Homo sapiens),active
same,odorant receptor agonist call,OR2W1 [1],active
same,odorant receptor agonist call,OR2W1 [2],active
O=C(O)Cc1ccccc1,odorant receptor agonist call,OR2W1 (Homo sapiens),inactive
C=CCOC(=O)Cc1ccccc1,odorant receptor agonist call,OR2T7,inactive
same,odorant receptor agonist call,OR2T8 (Homo sapiens),inactive
same,odorant receptor agonist call,OR2V1 (Homo sapiens),inactive
same,odorant receptor agonist call,OR2V2 (Homo sapiens),inactive
same,odorant receptor agonist call,OR2W1 (Homo sapiens),active
same,odorant receptor agonist call,OR2W1 G96V,inactive
same,odorant receptor agonist call,OR2W3 (Homo sapiens),inactive
same,odorant receptor agonist call,OR2W5P (Homo sapiens),inactive
C=CCc1ccc(OC)cc1,odorant receptor agonist call,OR2W1 (Homo sapiens),active
same,odorant receptor agonist call,OR2W1 [1],active
same,odorant receptor agonist call,OR2W1 [2],active
COc1ccc(C=O)cc1,odorant receptor agonist call,OR2W1 (Homo sapiens),active
same,odorant receptor agonist call,OR2W1 [1],active
same,odorant receptor agonist call,OR2W1 [2],active
same,odorant receptor agonist call,OR2W3 (Homo sapiens),inactive
Cc1c([N+](=O)[O-])c(C)c([N+](=O)[O-])c(C(C)(C)C)c1[N+](=O)[O-],odorant receptor agonist call,OR2T8 (Homo sapiens),inactive
same,odorant receptor agonist call,OR2V1 (Homo sapiens),inactive
same,odorant receptor agonist call,OR2V2 (Homo sapiens),inactive
same,odorant receptor agonist call,OR2W1 (Homo sapiens),inactive
same,odorant receptor agonist call,OR2W3 (Homo sapiens),inactive
OCc1ccco1,odorant receptor agonist call,OR2W1 (Homo sapiens),active
same,odorant receptor agonist call,OR2W1 [1],active
same,odorant receptor agonist call,OR2W1 [2],inactive

# Source: the M2OR odorant receptor database
